This passage reports IC50 results from ChEMBL document CHEMBL1156659, “Cycloartane triterpenoids from Astragalus bicuspis” (J Nat Prod, 2008).

pIC50: −log10 of the molar value.

One assay relates to Leishmania major. Briefly: Antileishmanial activity against Leishmania major DESTO promastigotes after 72 hrs. It is filed as functional, organism-based. The method in brief:
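Log-phase promastigotes grown at 22-25 °C in RPMI-1640 with 10% heat-inactivated FBS, seeded at 1 × 10^6 cells/mL. Compounds were taken from a 1 mg/mL stock (DMSO, then complete medium), serially diluted, and incubated 21-22 °C for 72 h. Viable parasites were counted microscopically in a Neubauer chamber, and IC50 was derived by curve fitting. Run in duplicate.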

The subject of a further assay is NIH3T3. The experiment in a line: Cytotoxicity against mouse 3T3 cells after 72 hrs by MTT assay. Type of assay: cell-based. The conditions noted are these: for pIC50: Mus musculus, NIH3T3, 72 h, read-out: IC50; for IC50: nih3t3. The method in brief: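 Mouse fibroblasts were kept in DMEM with 5% FBS, penicillin and streptomycin at 37 °C under 5% CO2, seeded at 3 × 10^4 cells/mL, and left overnight. Fresh medium holding a compound concentration series was added for 72 h. MTT (2 mg/mL) was added for 4 h, then DMSO, and formazan was read at 540 nm. The value is the concentration giving 50% growth inhibition.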
On the technique in general: Formazan colour is commonly taken as a measure of viable cells.

`CO[C@H]1C[C@@H](C)[C@H]2[C@H](C[C@@]3(C)[C@@H]4C[C@H](O)[C@H]5C(C)(C)[C@@H](O[C@@H]6OC[C@@H](O)[C@@H](O)[C@H]6O)CC[C@@]56C[C@@]46CC[C@]23C)O1`: the IC50 in the assay with Leishmania major amounted to 93.65 µmol. In addition, in the assay on NIH3T3, the negative logarithm of the IC50 (pIC50) – broadly, the negative decadic logarithm of the IC50, by convention in mol/L – was 4.28.
`CC(C)(O)[C@@H]1CC[C@](C)([C@H]2[C@@H](O)C[C@@]3(C)[C@@H]4C[C@H](O)[C@H]5C(C)(C)[C@@H](O[C@@H]6OC[C@@H](O)[C@H](O)[C@H]6O)CC[C@@]56C[C@@]46CC[C@]23C)O1`: the figures for the IC50 in the assay with Leishmania major and in the assay on NIH3T3 were 56.51 µmol and 19.51 µmol, respectively.
`C[C@@H]1C[C@@]2(O[C@H]3C[C@@]4(C)[C@@H]5C[C@H](O)[C@H]6C(C)(C)[C@@H](O[C@@H]7OC[C@@H](O)[C@@H](O)[C@H]7O)CC[C@@]67C[C@@]57CC[C@]4(C)[C@@H]13)O[C@H](O)[C@]1(C)O[C@H]21`: in the assay with Leishmania major, the IC50 came out at 64.35 µmol. Besides, in the assay with NIH3T3, the pIC50 is less than 4.00.
Turning to `CC(C)(O)[C@@H]1CC[C@](C)([C@@H]2[C@@H](O)C[C@@]3(C)[C@@H]4C[C@H](O)[C@H]5C(C)(C)[C@@H](O)CC[C@@]56C[C@@]46CC[C@]23C)O1`, the IC50 in the assay on Leishmania major was 108 µM. In addition, in the assay with NIH3T3, the pIC50 was less than 4.00.
On to `C[C@@H]1[C@H](O)[C@@H](C)/C=C/C=C/C=C/C=C/C=C/C=C/C=C/[C@H](O[C@@H]2O[C@H](C)[C@@H](O)[C@H](N)[C@@H]2O)C[C@@H]2O[C@](O)(C[C@@H](O)C[C@@H](O)[C@H](O)CC[C@@H](O)C[C@@H](O)CC(=O)O[C@H]1C)C[C@H](O)[C@H]2C(=O)O` [AMPHOTERICIN B], for which, in the assay on Leishmania major, the IC50 worked out at 0.54 µmol.
For `C[C@@H]1C[C@@H]([C@H](O)CC2CC(=O)NC(=O)C2)C(=O)[C@@H](C)C1` [CYCLOHEXIMIDE], the IC50 in the assay on NIH3T3 came to 0.912 µmol.
On to `N=C(N)c1ccc(OCCCCCOc2ccc(C(=N)N)cc2)cc1` [PENTAMIDINE], for which, in the assay with Leishmania major, the IC50 is 4.32 µmol.
